Pf gamet viab – late stage P. falciparum gametocyte viability inhibitors, primary screen, ATP luminescence, HTS; P. falciparum stage V gametocytes, 24 h; inhibition, % at 10.9 µM; 150,000 tested, 0.065% active;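 active = inhibition above the mean plus 3 SD of compounds within the control limits, set per campaign, cut at about 38% in these data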;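 also: 0% = DMSO wells and 100% = medium only without gametocytes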
Calb biofilm kill – clotrimazole potentiators killing C. albicans biofilm, primary screen, 4-compound mixtures | C. albicans biofilm persisters + clotrimazole, fluorescence viability; primary screen in compound mixtures of four per well | inhibition, % at 7.6 µM | 120,000 tested, 0.02% active;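 active = inhibition above 30.3% in the primary screen of four-compound pools, then above 30% when the compound was retested; inconclusive = passed the primary limit but could not be retested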;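 also: compounds exposed to preformed 24 h biofilms for 48 h; 0% = untreated biofilm control and 100% = clotrimazole plus chlorhexidine kill blank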
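Test system: C. albicans biofilms. Buffer or medium: RPMI/MOPS medium, pH 7.0. Timing: 48 h compound exposure at 37 °C. Technique: Alamar Blue fluorescence. Evaluation: percent inhibition of biofilm viability.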
ROMK mod – ROMK potassium channel modulators, primary screen, cell-based, thallium flux, MLSMR library; ATP-sensitive inward rectifier potassium channel 1 (Homo sapiens), P48048; Tet-inducible ROMK, thallium flux fluorescence; actives lie on both sides; B-score at 10 µM; 130,000 tested, 2% active; AID 1918, 2009;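 active = signal ratio slope over the read window, or its plate-corrected B-score, at least 3 SD from the plate mean, either direction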;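 also: B-score of the F/F0 ratio slope over 7 to 12 s after thallium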
Target sequence (P48048 whole entry, looked up): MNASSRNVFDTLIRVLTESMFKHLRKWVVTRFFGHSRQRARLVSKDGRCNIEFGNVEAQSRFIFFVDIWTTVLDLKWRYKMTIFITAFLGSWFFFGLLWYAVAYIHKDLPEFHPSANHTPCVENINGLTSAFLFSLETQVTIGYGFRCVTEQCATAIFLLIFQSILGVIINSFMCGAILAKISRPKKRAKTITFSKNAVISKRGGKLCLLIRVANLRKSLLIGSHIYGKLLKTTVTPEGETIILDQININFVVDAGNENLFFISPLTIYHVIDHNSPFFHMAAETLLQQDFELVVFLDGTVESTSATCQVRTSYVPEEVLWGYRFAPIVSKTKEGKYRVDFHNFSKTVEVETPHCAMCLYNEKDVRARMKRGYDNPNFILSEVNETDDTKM
ROMK retest – ROMK channel modulator hit retest, confirmation, cell-based, thallium flux, duplicate, resupplied hits; normalized thallium flux (F/F0 slope) at 10 µM; shares compounds with ROMK mod; fluorescence ratio; stronger effect = lower value; 3,000 tested, 54% active;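 active = Flux at 10 µM at least 3 SD below or above vehicle control mean in one or both replicates; inconclusive = no clear call, values can overlap the other calls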
* = called active by the depositor. Shown is part of a subset that was picked to be rich in hits.

How did C/C(=N\NC(=O)CC#N)c1cc2ccc(O)cc2oc1=O do in these assays?
Pf gamet viab: -15.5; Calb biofilm kill: 8.6; ROMK mod: -3.38*; ROMK retest: 0.0556*

Results for N#C/C(=C\c1ccc(F)cc1)c1n[nH]c(Cn2cncn2)n1 ?
ROMK mod: -1.1

How did CC(=O)c1c(C)[nH]c(C(=O)OCc2ccccc2)c1C do in these assays?
Pf gamet viab: -23.6; Calb biofilm kill: 15.0; ROMK mod: 2.06

How did CC(C)(C)NC(=O)COC(=O)c1snc(C(=O)NC2CCCCC2)c1N do in these assays?
Pf gamet viab: -2.6; ROMK mod: -3.8*; ROMK retest: 0.0716

Results for CC1(c2ccccc2)NC(=O)N(N)C1=O (centres undefined) ?
Pf gamet viab: 9.7; Calb biofilm kill: 2.1

Results for Nc1nc2ccccc2n1C(=O)c1ccccc1 ?
Pf gamet viab: 9.9; Calb biofilm kill: 12.7; ROMK mod: 2.14*; ROMK retest: 0.0759

What do the screens show for `Cc1cc(N=Cc2cc(Br)ccc2O)no1`?
ROMK retest: inconclusive

What do the screens show for `CCc1sc(NC(C)=O)nc1-c1ccccc1`?
Pf gamet viab: -1.7; Calb biofilm kill: 16.4; ROMK mod: -1.61

Results for CNC(=S)N(Cc1ccccc1)Cc1cccnc1 ?
Pf gamet viab: 23.0; Calb biofilm kill: 13.9; ROMK mod: -12*; ROMK retest: 0.0711

Results for CCOC(=O)c1[nH]c2ccccc2c1NC(=S)Nc1ccccc1 ?
Calb biofilm kill: 7.7; ROMK mod: -0.536

What do the screens show for `CCN(CC)S(=O)(=O)c1ccc(O)c(C(=O)OCC(=O)N2c3ccccc3CC2C)c1` (centres undefined)?
Pf gamet viab: -0.2; Calb biofilm kill: 10.6

How did c1ccc(Nc2nc(CSc3ncn[nH]3)cs2)cc1 do in these assays?
Calb biofilm kill: 1.4; ROMK mod: -2.02*; ROMK retest: 0.0789

What do the screens show for `O=C(NC1CCCCC1)C1CCN(S(=O)(=O)c2cccs2)CC1`?
Pf gamet viab: -2.8; ROMK mod: -0.0571

What do the screens show for `C#CC(C)(CC)NC(=O)Cn1nnc(-c2cccc(C(F)(F)F)c2)n1` (centres undefined)?
Calb biofilm kill: 6.3; ROMK mod: 0.13

What do the screens show for `CN(C)/C=C(/C(=O)c1ccc(Cl)cc1)S(=O)(=O)c1ccc(Cl)cc1`?
ROMK retest: 0.082

How did Cc1ccc(C(=O)N2N=C3c4ccccc4S(=O)(=O)N3[C@H]2N(C)C)cc1 do in these assays?
Calb biofilm kill: 9.5; ROMK mod: 0.325

How did CC1CCCC(C)N1C(=O)COc1ccc(C(=O)N/N=C/c2ccc(C(=O)O)cc2)cc1 (centres undefined) do in these assays?
Calb biofilm kill: 8.0; ROMK mod: 0.833

How did CC(OC(=O)c1snc(C(=O)NC2CCCCC2)c1N)C(=O)NC(C)(C)C (centres undefined) do in these assays?
Calb biofilm kill: 3.8; ROMK mod: -2.11

What do the screens show for `Cc1nn(-c2ccccc2)c(Cl)c1/C=N/NC(=O)C1COc2ccccc2O1` (centres undefined)?
Calb biofilm kill: 18.0

What do the screens show for `O=C(Nc1ccc(-c2nc3cc(NC(=O)c4cccs4)ccc3o2)cc1)c1cccs1`?
Pf gamet viab: 2.5

What do the screens show for `Cc1ccc(CNc2cc(-c3nn4c(C)nnc4s3)ccc2C)s1`?
ROMK mod: -0.985

How did CC(=O)c1ccc(NC(=O)C2CC(=O)N(C(C)C)C2)cc1 (centres undefined) do in these assays?
Pf gamet viab: -0.1; Calb biofilm kill: 14.6; ROMK mod: -0.0434

Results for CCOc1cc(/C=C/c2nc3cc(C)c(C)cc3s2)ccc1OCC(=O)N1CCOCC1 ?
Pf gamet viab: -7.8; Calb biofilm kill: 4.0

How did CCOc1ccc(OCCn2nnc3ccccc3c2=O)cc1 do in these assays?
Pf gamet viab: 7.2; Calb biofilm kill: 11.0

Results for O=c1c(Cc2ccccc2)c(O)c2cccc3c4c(n1c23)CCCC4 ?
Pf gamet viab: 12.3; Calb biofilm kill: 12.8; ROMK mod: 3.79*; ROMK retest: inconclusive

How did Cc1nn(-c2ccccc2)c(N2CCCCC2)c1/C=N/O do in these assays?
Pf gamet viab: 14.4; ROMK mod: 0.0355

What do the screens show for `CN(C)Cc1c(O)ccc2occ(C(=O)c3ccc(F)cc3)c12`?
Pf gamet viab: -16.1

What do the screens show for `CCCN(C#N)c1nc(NCC)nc(NC(C)C)n1`?
Pf gamet viab: -20.4; ROMK mod: -0.607

What do the screens show for `CC(CC(=O)O)n1nnc2ccccc21` (centres undefined)?
Pf gamet viab: 16.6; Calb biofilm kill: 26.6

Screens: PubChem, several laboratories
